Laboratory results from ChEMBL document CHEMBL3875213, “Quinolines: Microwave-assisted synthesis and their antifungal, anticancer and radical scavenger properties” (Bioorg Med Chem, 2017).
Values after ≈ are worked out from the molar mass of the structure shown. Active and inactive are the calls of the source. The rule behind the calls is not given here.

System: not listed separately
Test: Antifungal activity against Cryptococcus neoformans ATCC 32264 incubated for 48 hrs under dark condition by broth microdilution assay
Format: functional
Details: not given
Method in brief: (§1)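 Broth microdilution per CLSI M27-A3 in RPMI-1640. Inocula adjusted to 1-5 x 10^3 CFU/mL. Stocks in DMSO (≤1%), final 3.9-250.0 µg/mL. Incubated 48 h at 30 °C in a moist, dark chamber, read at OD 405. % inhibition computed from growth and sterility control wells, run in triplicate. MIC80/MIC50 taken from four-parameter logistic concentration-response curves; amphotericin B as positive control.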

MIC50 [µg/mL]	MIC80 [µg/mL]	Compound
250 (≈ 682 µM)	> 250	Brc1ccc2nc(C3CCCCC3)cc(-c3ccccc3)c2c1
> 250	> 250	O=[N+]([O-])c1cccc(-c2cc(-c3ccccc3)c3cc(Br)ccc3n2)c1
125 (≈ 383 µM)	> 250	O=[N+]([O-])c1ccc2c(-c3ccccc3)cc(-c3ccccc3)nc2c1

System: not listed separately
Test: Antiproliferative activity against human CCD-19Lu cells after 24 hrs by MTT assay
Format: cell-based
Details: not given
Method in brief: (§2)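 Cells grown in medium with 10% foetal bovine serum and 1% L-glutamine at 37 °C, 5% CO2, seeded at 1 x 10^5 cells/well. Exposed to compound at 1.0-1,000 µg/mL for 24 h. MTT added, absorbance read at 540 nm 3 h later. IC50 obtained by non-linear regression of viability data.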

Compound	IC50 [µM]
Brc1ccc2nc(C3CCCCC3)cc(-c3ccccc3)c2c1	490

System: Candida albicans
Test: Growth inhibition of Candida albicans ATCC 10231 at 250 ug/ml incubated for 48 hrs under dark condition by broth microdilution assay relative to amphotericin B
Format: functional
Details: ATCC 10231, 48 h, read-out: GI
Method in brief: (§3)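 Yeast broth microdilution (CLSI M27-A3), RPMI-1640, inoculum 1-5 x 10^3 CFU/mL, DMSO ≤1%, 48 h at 30 °C in a moist, dark chamber. […]. Triplicate; amphotericin B as positive control.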

Compound	inhibition of growth at 250 µg/mL [%]
Brc1ccc2nc(C3CCCCC3)cc(-c3ccccc3)c2c1	37.2
O=[N+]([O-])c1cccc(-c2cc(-c3ccccc3)c3cc(Br)ccc3n2)c1	9.14
O=[N+]([O-])c1ccc2c(-c3ccccc3)cc(-c3ccccc3)nc2c1	54.8

System: not listed separately
Test: Antiproliferative activity against human NCI-H226 cells harboring TP53 mutant after 24 hrs by MTT assay
Format: functional, cell-based
Details: NCI-H226, 24 h
Method in brief: as §2

Compound	IC50 [µM]
Brc1ccc2nc(C3CCCCC3)cc(-c3ccccc3)c2c1	91
O=[N+]([O-])c1cccc(-c2cc(-c3ccccc3)c3cc(Br)ccc3n2)c1	8.5
O=[N+]([O-])c1ccc2c(-c3ccccc3)cc(-c3ccccc3)nc2c1	559

System: not listed separately
Test: Antioxidant activity assessed as fluorescent light-induced superoxide anion scavenging activity incubated for 10 mins by nitroblue tetrazolium dye based assay
Format: functional
Details: not given
Method in brief: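 Riboflavin/light superoxide system: 50 mM phosphate pH 7.8, 13 mM L-methionine, 75 µM NBT, 100 µM EDTA, 2 µM riboflavin, compound 0-200 µg/mL. Fluorescent light for 10 min at 25 °C, dark controls, scavenging measured at 575 nm. Resveratrol as reference.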

Compound	SC50 [µM]
Brc1ccc2nc(C3CCCCC3)cc(-c3ccccc3)c2c1	> 250

System: Candida albicans
Test: Growth inhibition of Candida albicans ATCC 10231 at 3.9 ug/ml incubated for 48 hrs under dark condition by broth microdilution assay relative to amphotericin B
Format: functional
Details: ATCC 10231, 48 h, read-out: GI
Method in brief: as §3

Compound	inhibition of growth at 3.9 µg/mL [%]
Brc1ccc2nc(C3CCCCC3)cc(-c3ccccc3)c2c1	0
O=[N+]([O-])c1cccc(-c2cc(-c3ccccc3)c3cc(Br)ccc3n2)c1	0
O=[N+]([O-])c1ccc2c(-c3ccccc3)cc(-c3ccccc3)nc2c1	3.42

System: Candida albicans
Test: Growth inhibition of Candida albicans ATCC 10231 at 7.81 ug/ml incubated for 48 hrs under dark condition by broth microdilution assay relative to amphotericin B
Format: functional
Details: ATCC 10231, 48 h, read-out: GI
Method in brief: as §3

Compound	inhibition of growth at 7.81 µg/mL [%]
Brc1ccc2nc(C3CCCCC3)cc(-c3ccccc3)c2c1	0
O=[N+]([O-])c1cccc(-c2cc(-c3ccccc3)c3cc(Br)ccc3n2)c1	0
O=[N+]([O-])c1ccc2c(-c3ccccc3)cc(-c3ccccc3)nc2c1	4.97

System: NCI-H226
Test: Selectivity index, ratio of IC50 for human CCD-19Lu cells to IC50 for human NCI-H226 cells
Format: functional
Details: not given
Method in brief: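 Selectivity index equals IC50 in non-tumour CCD 19-Lu lung fibroblasts divided by IC50 in the tumour line. Both IC50s come from the 24 h MTT assay (read at 540 nm) over 1.0-1,000 µg/mL.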

Compound	Ratio IC50
Brc1ccc2nc(C3CCCCC3)cc(-c3ccccc3)c2c1	5

System: Candida albicans
Test: Growth inhibition of Candida albicans ATCC 10231 at 31.25 ug/ml incubated for 48 hrs under dark condition by broth microdilution assay relative to amphotericin B
Format: functional
Details: ATCC 10231, 48 h, read-out: GI
Method in brief: as §3

Compound	inhibition of growth at 31.25 µg/mL [%]
Brc1ccc2nc(C3CCCCC3)cc(-c3ccccc3)c2c1	1.49
O=[N+]([O-])c1cccc(-c2cc(-c3ccccc3)c3cc(Br)ccc3n2)c1	4.86
O=[N+]([O-])c1ccc2c(-c3ccccc3)cc(-c3ccccc3)nc2c1	10.6

System: Candida albicans
Test: Antifungal activity against Candida albicans ATCC 10231 incubated for 48 hrs under dark condition by broth microdilution assay
Format: functional
Details: ATCC 10231, 48 h
Method in brief: as §1

MIC50 [µg/mL]	MIC80 [µg/mL]	Compound
250 (≈ 682 µM)	> 250	Brc1ccc2nc(C3CCCCC3)cc(-c3ccccc3)c2c1
> 250	> 250	O=[N+]([O-])c1cccc(-c2cc(-c3ccccc3)c3cc(Br)ccc3n2)c1
250 (≈ 766 µM)	> 250	O=[N+]([O-])c1ccc2c(-c3ccccc3)cc(-c3ccccc3)nc2c1

System: Candida albicans
Test: Growth inhibition of Candida albicans ATCC 10231 at 125 ug/ml incubated for 48 hrs under dark condition by broth microdilution assay relative to amphotericin B
Format: functional
Details: ATCC 10231, 48 h, read-out: GI
Method in brief: as §3

Compound	inhibition of growth at 125 µg/mL [%]
Brc1ccc2nc(C3CCCCC3)cc(-c3ccccc3)c2c1	11.3
O=[N+]([O-])c1cccc(-c2cc(-c3ccccc3)c3cc(Br)ccc3n2)c1	5.11
O=[N+]([O-])c1ccc2c(-c3ccccc3)cc(-c3ccccc3)nc2c1	38.5

System: Candida albicans
Test: Growth inhibition of Candida albicans ATCC 10231 at 15.62 ug/ml incubated for 48 hrs under dark condition by broth microdilution assay relative to amphotericin B
Format: functional
Details: ATCC 10231, 48 h, read-out: GI
Method in brief: as §3

Compound	inhibition of growth at 15.62 µg/mL [%]
Brc1ccc2nc(C3CCCCC3)cc(-c3ccccc3)c2c1	0
O=[N+]([O-])c1cccc(-c2cc(-c3ccccc3)c3cc(Br)ccc3n2)c1	3.43
O=[N+]([O-])c1ccc2c(-c3ccccc3)cc(-c3ccccc3)nc2c1	7.07

System: not listed separately
Test: Antioxidant activity assessed as DPPH radical scavenging activity incubated for 30 mins under dark condition
Format: functional
Details: not given
Method in brief: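 DPPH (100 µM) in ethanolic medium, stirred 30 min in the dark, absorbance at 517 nm. Compound varied from 0 to 160 µg/mL to find the concentration scavenging 50% of radicals. Three independent experiments, each in triplicate.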

Compound	SC50 [µM]
Brc1ccc2nc(C3CCCCC3)cc(-c3ccccc3)c2c1	118

System: not listed separately
Test: Antioxidant activity assessed as DPPH radical scavenging activity at 160 uM incubated for 30 mins under dark condition
Format: functional
Details: not given
Method in brief: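 Compound at 160 µM incubated with 100 µM DPPH in ethanolic medium, stirred in the dark for 30 min, read at 517 nm. Resveratrol as positive control. Three independent experiments, each in triplicate.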

Compound	Activity [%]
Brc1ccc2nc(C3CCCCC3)cc(-c3ccccc3)c2c1	45 to 55
O=[N+]([O-])c1cccc(-c2cc(-c3ccccc3)c3cc(Br)ccc3n2)c1	35 to 40

System: not listed separately
Test: Antioxidant activity assessed as fluorescent light-induced superoxide anion scavenging activity at 160 uM incubated for 10 mins by nitroblue tetrazolium dye based assay
Format: functional
Details: not given
Method in brief: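 Superoxide generated photochemically in 50 mM phosphate buffer pH 7.8 with 13 mM L-methionine, 75 µM nitroblue tetrazolium, 100 µM EDTA and 2 µM riboflavin. Compound at 160 µM. 10 min at 25 °C under fluorescent light; dark controls. Read at 575 nm. Resveratrol as positive control; three independent experiments in triplicate.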

Compound	Activity
Brc1ccc2nc(C3CCCCC3)cc(-c3ccccc3)c2c1	Active

System: Candida albicans
Test: Growth inhibition of Candida albicans ATCC 10231 at 62.5 ug/ml incubated for 48 hrs under dark condition by broth microdilution assay relative to amphotericin B
Format: functional
Details: ATCC 10231, 48 h, read-out: GI
Method in brief: as §3

Compound	inhibition of growth at 62.5 µg/mL [%]
Brc1ccc2nc(C3CCCCC3)cc(-c3ccccc3)c2c1	3.29
O=[N+]([O-])c1cccc(-c2cc(-c3ccccc3)c3cc(Br)ccc3n2)c1	4.99
O=[N+]([O-])c1ccc2c(-c3ccccc3)cc(-c3ccccc3)nc2c1	19.8
